This is a sample that favours compounds with a hit; in the whole collection about 2.3% have one here.
HIF act = HIF pathway transcriptional activation; 0.32% of 300,000 active; U2OS HRE-luciferase reporter, luminescence; normalized: DMSO 0%, desferrioxamine 100%; activation, % at 7.5 µM (by protocol);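 active = mean activation of at least 10% of the iron chelator positive control signal, with at least half of replicates also reaching 10%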
Beta apoptosis = blocks beta cell apoptosis. INS-1E cytokine-induced death, ATP luminescence, 48 h; percent of positive-control rescue, neutral wells zero. protection from apoptosis, % (concentration not given with the values). 0.8% of 300,000 active;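 active = Every replicate reaches about 75%, or at least half do and their mean reaches it too, limit read from the data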;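 note: 0% = cytokine-treated negative control wells and 100% = positive control rescue; higher means more ATP so stronger rescue from cytokine killing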
KLF5 inhibitor = suppresses KLF5 promoter-driven expression; DLD-1 KLF5 promoter-luciferase reporter, luminescence; inhibition, % at 5 µM; 0.23% of 290,000 active;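 active = inhibition above a per-plate limit of that plate's mean compound inhibition plus 3 SD, cut at about 60% in these data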;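 note: 0% = DMSO wells and 100% = LY294002 at 200 µM; higher means less KLF5 promoter-driven luciferase light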
A1 inh = inhibitors of the anti-apoptotic protein A1, read as caspase activation | MEF A1-2A-BIM cells, Caspase-Glo 3/7 luminescence, 3 h; percent of clofoctol response, vehicle zero | caspase activation, % (no concentration beside the values) | 0.066% of 330,000 active | AID 2462;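 active = over half of replicate activation scores above 10%, or exactly half above 10 with the replicate mean above 10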
T cruzi inh = T. cruzi replication inhibition; T. cruzi beta-gal in NIH3T3, luminescence, 90 h; inhibition, % (test concentration not listed); 1.4% of 300,000 active;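 active = mean inhibition across valid replicates above about 55%, limit read from the data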;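 note: signal also drops with host cell toxicity which is not excluded here; 0% = plate median of DMSO wells and 100% = zero luminescence signal; higher percent means less beta-gal luminescence so fewer parasites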
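System: Mouse NIH/3T3 fibroblasts infected with β-gal-expressing T. cruzi Tulahuen C4 | Quantity: NIH/3T3 cells, 5,000 per well | Reagent: 5000 reporter trypomastigotes per well | Dosing: Compound pinned at 50 nL/well, DMSO | Schedule: 3 h host attachment, then at least 90 h co-culture | Detection: GalScreen luminescence, 60 min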
Active calls of the source: *; u = inconclusive; x = no result shown.

SMILES	HIF act	Beta apoptosis	KLF5 inhibitor	A1 inh	T cruzi inh
CCCc1cc(-c2nc(N)ncc2-c2ccc3c(c2)OCCCO3)c(O)cc1OC	0	0	-13	1	58*
CC(C)CCSc1nc(N)c(C#N)cc1C#N	0	13	-8	0	67*
O=C(Nc1cc(C(F)(F)F)ccc1-n1cncn1)c1ccc(-c2ccccc2)cc1	0	0	-21	0	74*
Cc1ccc(C(=O)Nc2ccccn2)cc1S(=O)(=O)N1CCOCC1	0	-1	x	1	1
CCCCS(=O)(=O)N1CCCC(C(=O)Oc2ccc(Cl)cc2)C1 (stereo unspecified)	-1	-4	-7	0	-4
O=C1NC(=O)/C(=C/c2ccc(OS(=O)(=O)c3ccc(F)cc3F)cc2)N1	41*	-3	3	0	-3
COc1cc(C(=O)Oc2ccccc2/C=N/NC(=O)c2ccc(C)c(Cl)c2)cc(OC)c1OC	1	93*	-7	0	55*
Cc1cc(OCC(=O)OCC(=O)Nc2cc(S(=O)(=O)N3CCOCC3)ccc2Cl)ccc1Cl	x	-5	x	0	x
CCOc1ccc(-n2cc(C(=O)Nc3cccc(Cl)c3)c3cc(OC)c(OC)cc3c2=O)cc1	-1	10	-20	1	64*
COc1ccc(NC(=O)c2ccc([N+](=O)[O-])cc2[N+](=O)[O-])c(OC)c1	-3	-4	-11	0	61*
O=C(NNC(=O)c1cc(S(=O)(=O)N2CCOCC2)c(Cl)cc1Cl)c1ccccc1F	x	-1	x	0	x
O=C(Cc1cccc(C(F)(F)F)c1)NCC(=O)Nc1cc(Cl)ccc1Cl	-1	2	-21	0	11
O=C(Nc1ccccc1)Nc1cccc(C(F)(F)F)c1	2	26	-67	-1	40
CC1(C)OC(=O)C(=Cc2ccc(-c3ccc(S(N)(=O)=O)cc3)o2)C(=O)O1	0	x	-33	6.1*	-10
CCN1/C(=C\C(=S)Nc2ccccc2)Sc2ccccc21	4	0	-27	0	14
Cn1ccsc1=NC(=O)c1ccc([N+](=O)[O-])o1	1	-1	-17	0	60*
CCCCN(C)CCNC(=O)c1cc2c(-c3ccccc3F)nn(C)c2s1	-1	97*	-1	1	-8
Cc1ccc(-c2cc(C(F)F)n3ncc(C(=O)N4CCCCC4c4cccnc4)c3n2)cc1 (stereo unspecified)	-1	4	-4	0	63*
CCOC(=O)/C(=C\c1ccc(OC(F)F)cc1)C1=Nn2c(nnc2-c2ccc(Cl)cc2)SC1	-3	131*	-21	u	39
O=C(c1cc(COc2cccc(C(F)(F)F)c2)on1)N1CCC(c2ccncc2)CC1	3	111*	-57	0	23
O=C(N/N=C/c1ccc(O)cc1O)c1ccncc1	0	64	6	-3	-1
CCN1CCN(CCCOc2ccccc2-c2ccccc2)CC1	x	-4	-8	1	x
O=C(CC1CC2CCC1C2)N1CCN(S(=O)(=O)c2ccccc2C(F)(F)F)CC1 (stereo unspecified)	x	-1	x	8.6*	x
COc1ccc(C(=O)OCCOc2cccc(Cl)c2)cc1S(=O)(=O)N1CCOCC1	0	2	-24	0	45
COc1ccc(O)c(/C=N/NC(=S)Nc2cccnc2)c1	1	76*	-63	-2	-6
SMILES	HIF act	Beta apoptosis	KLF5 inhibitor	A1 inh	T cruzi inh
CCCC(=O)NC(c1cccs1)c1cc([N+](=O)[O-])c2cccnc2c1O (stereo unspecified)	-33	61	6	0	4
Cc1ccccc1CN1C(=O)CSc2ccc(C(=O)N3CCOCC3)cc21	23*	0	-32	-1	2
O=C(N/N=C/c1ccc(OCc2ccc(F)cc2)cc1)c1ccccc1	1	-4	-21	1	-13
COC(=O)c1cn(C)c2ccc(S(=O)(=O)N3CCCCC3)cc2c1=O	90*	x	-5	x	-4
Cn1c(=O)c2c(nc(NCC3CCCC(CN)C3)n2Cc2ccc(Cl)cc2Cl)n(C)c1=O (stereo unspecified)	7	27	-40	0	-8
COc1ccc([N+](=O)[O-])cc1N(CC(=O)NCCSc1ccc(C)cc1)S(C)(=O)=O	0	-1	-28	1	-7
O=[N+]([O-])c1cccc2c(N3CCCC3)ccnc12	-1	112*	-6	0	51
c1ccc(CCn2c(SCc3ccccc3)nnc2-c2ccncc2)cc1	-2	3	-13	0	32
Cc1cc(C)nc(SCC(=O)Nc2ccnc3ccccc23)n1	0	102*	13	-1	-42
C=C(C)CN(CC)c1nc(N)c2c(N)nc3c(c2c1C#N)CC(=O)N3C12CC3CC(CC(C3)C1)C2	0	56	-16	-1	57*
Cc1noc(C)c1CSCC(=O)Nc1cc(S(=O)(=O)N2CCOCC2)ccc1OC(C)C	0	x	x	-2	13
COc1ccc(NC(=O)CSc2nc3ccc(Nc4nc(N5CCOCC5)nc(N5CCOCC5)n4)cc3s2)cc1	-4	x	-47	4	41
COc1ccc(CC2S/C(=N/N=C/c3ccccc3O)NC2=O)cc1 (stereo unspecified)	0	57	13	0	15
CCOC(=O)N1CCN(S(=O)(=O)c2ccc(C(=O)NNc3nc4c(C)cccc4s3)cc2)CC1	0	55	2	x	44
Cc1nnc(NC(=O)c2ccc(F)c(S(=O)(=O)N3CCOCC3)c2)s1	x	2	x	0	x
CCn1c(=S)sc2c(=O)n(CC(=O)NCCCc3ccccc3)c(C)nc21	-1	-7	-14	2	-6
CC(=O)Nc1ccc(C2=CC(=O)C[C@H](c3ccc4c(c3)OCO4)C2)cc1	x	91*	x	0	x
COC(=O)C1=C(C)N(Cc2ccccc2)C(=NCc2ccc(OC)cc2)N[C@H]1c1cccc(F)c1	0	4	-20	0	26
Cc1ccn2c(Nc3ccc4c(c3)OCO4)c(-c3ccccn3)nc2c1	3	0	-49	0	38
CCOc1ccc(-n2c(-c3ccccc3)c[n+]3c2CCCCC3)cc1	0	99*	-7	0	60*
CC[C@H](C)/C=C/C1=CC2=C(Cl)C(=O)[C@@]3(C)OC(=O)C(C(=O)[C@H](C)[C@@H](C)O)=C3C2=CO1	0	12	x	0	9
COc1cc2cc(C(=O)N3CCOCC3)cc(-c3ccc(C)cc3)c2cc1OC	-1	101*	4	1	32
CCN1C(=O)[C@H]2[C@@H](c3ccc(-c4ccc(C(C)=O)cc4)cc3)N[C@@](Cc3ccccc3)(C(=O)OC)[C@H]2C1=O	0	-4	x	-1	16
CC(=O)Nc1ccc(S(=O)(=O)N2CCSc3ccccc32)cc1	x	8	x	1	x
CCN(CC)c1ccc(/C=N/NC(=O)c2nnn(-c3nonc3N)c2C(C)C)c(O)c1	89*	91*	50	-2	28
COc1ccc(CCNc2cc(N3CCN(C(=O)c4ccc(C)cc4)CC3)ccc2[N+](=O)[O-])cc1OC	-1	90*	-17	0	-4
O=C(Nc1nc(-c2ccccc2)cs1)c1cccc([N+](=O)[O-])c1	1	5	-34	0	55*
